Experimental data pooled from the literature.
Protocols differ between the studies behind these lines.
SPHK1: Sphingosine kinase 1 (SPHK1, Homo sapiens, UniProt Q9NYA1)
PARP1: Poly [ADP-ribose] polymerase 1 (PARP1, Homo sapiens, UniProt P09874)
CNR1: Cannabinoid receptor 1 (CNR1, Homo sapiens, UniProt P21554)
EHMT1: Histone-lysine N-methyltransferase EHMT1 (EHMT1, Homo sapiens, UniProt Q9H9B1)
EDNRA: Endothelin-1 receptor (EDNRA, Homo sapiens, UniProt P25101)
ADORA2A: Adenosine receptor A2a (ADORA2A, Homo sapiens, UniProt P29274)
PDE5A: cGMP-specific 3',5'-cyclic phosphodiesterase (PDE5A, Homo sapiens, UniProt O76074)
OPRK1: Kappa-type opioid receptor (OPRK1, Homo sapiens, UniProt P41145)

SMILES	target	test	test system	setting	inhibition [%]
[H]/N=C(\N)N1CCC[C@H]1c1nc(-c2ccc(OCC=Cc3ccccc3C(F)(F)F)c(C(F)(F)F)c2)no1	SPHK1	enzyme activity, inhibitor, radiometric	–	1 µM	0
COc1cc2c(cc1OC)-c1nnnn1CCC2	PARP1	enzyme activity, inhibitor	–	10 µM	60
O=C(NCCNC(=O)c1n[nH]c(=O)c2ccccc12)c1cccc(CN2C(=O)CNC2=O)c1	PARP1	enzyme activity, inhibitor	–	0.5 µM	~50
N=C(N)N1CCC[C@H]1c1nc(-c2ccc(CCC3CC3)c(C(F)(F)F)c2)no1	SPHK1	enzyme activity, inhibitor, radiometric	–	1 µM	14
COc1ccc(F)cc1C(=O)NCc1ccc(-c2nn([C@@H](C)C(F)(F)F)c(N)c2C(N)=O)cc1	Mitogen-activated protein kinase kinase kinase 3 (MAP3K3, Homo sapiens, UniProt Q99759)	target engagement in cells, inhibitor, chemoproteomics	–	1 µM	-38.6
CN1CCN(CCCOc2ccc(=O)n(-c3ccc(Cl)c(Cl)c3)n2)CC1	CNR1	ligand displacement	–	1 µM	27.4
CN(C)c1ccc(C(=C2C=CC(=[N+](C)C)C=C2)c2ccc(N(C)C)cc2)cc1	EHMT1	cell-free assay	–	10 µM	62
CCCc1ccc(CCc2ccc(-c3noc([C@@H]4CCCN4C(=N)N)n3)cc2C(F)(F)F)cc1	SPHK1	enzyme activity, inhibitor, radiometric	–	1 µM	6
CCN1CCN(Cc2ccc(NC(=O)c3ccc(C)c(/C=C/c4cnc5[nH]ccc5c4OC)c3)cc2C(F)(F)F)CC1	Serine/threonine-protein kinase A-Raf (ARAF, Homo sapiens, UniProt P10398)	target engagement in cells, inhibitor, chemoproteomics	A-375	5 µM	-23.9
O=C(Oc1cc(O)cc2c1C[C@@H](OC(=O)c1cc(O)c(O)c(O)c1)[C@@H](c1cc(O)c(O)c(O)c1)O2)c1cc(O)c(O)c(O)c1	EHMT1	cell-free assay	–	10 µM	-4
COc1cc(OC)c2c(=O)[nH]c(-c3c[nH]c4ncccc34)nc2c1	PARP1	enzyme activity, inhibitor, ELISA	–	10 µM	31
COc1cc(NC(C)=O)c(Cl)cc1C(=O)Nc1nccs1	EDNRA	cell-free assay	–	10 µM	-1.4
c1ccc(N2CCN(CCCc3ccc4oc(-c5ccco5)nc4c3)CC2)cc1	ADORA2A	ligand displacement, radioligand	–	10 µM, cell membranes	28
COC(=O)[C@@H]1Cc2c([nH]c3ccccc23)[C@@H](c2ccc(OC)c(OC)c2)N1	PDE5A	enzyme activity, inhibitor, FP	–	50 µM	7
O=c1[nH]c(-c2c[nH]c3ncccc23)nc2ccccc12	PARP1	enzyme activity, inhibitor, ELISA	–	1 µM	7
Oc1ccc(CCNc2ccc3oc(-c4ccco4)nc3c2)cc1	ADORA2A	ligand displacement, radioligand	–	10 µM, cell membranes	15
CCN1C(=O)[C@@H]2Cc3c([nH]c4ccccc34)[C@H](c3cccnc3)N2C1=O	PDE5A	enzyme activity, inhibitor, FP	–	50 µM	24
O=c1c(O)cccc2cc(O)c(O)c(O)c12	EHMT1	cell-free assay	–	10 µM	3
O=C(Nc1ccc(S(=O)(=O)N2CCC(Cl)CC2)cc1)c1ccc([N+](=O)[O-])o1	CNR1	ligand displacement, radioligand	–	10 µM	20
O=C(CSc1nc2nccnc2c(=O)n1CCc1ccccc1)Nc1ccccc1	Phosphatidylinositol 4-phosphate 3-kinase C2 domain-containing subunit beta (PIK3C2B, Homo sapiens, UniProt O00750)	enzyme activity, inhibitor	–	10 µM	72
CC(C)(C)N1C(=O)[C@@H]2Cc3c([nH]c4ccccc34)[C@@H](c3ccc(Br)s3)N2C1=O	PDE5A	enzyme activity, inhibitor, FP	–	10 µM	90
COC(=O)[C@H]1Cc2c([nH]c3ccccc23)[C@@H](c2ccc(OC)c(OC)c2)N1C(=O)CCl	PDE5A	enzyme activity, inhibitor, FP	–	50 µM	70
Oc1cccc(Nc2nc(-c3ccc(F)cc3F)cs2)c1	EDNRA	cell-free assay	–	10 µM	-11.2
COc1ccc(-c2nc3cc(CCN4CCCCC4)ccc3o2)cc1OC	ADORA2A	ligand displacement, radioligand	–	10 µM, cell membranes	10

SMILES	target	test	test system	setting	inhibition [%]
O=C1N=C(N2CCCCN2)S/C1=C\c1ccc(F)cc1O	EDNRA	ligand displacement, radioligand	–	10 µM	< 10
CS(=O)(=O)Nc1cccc(-c2csc(NC(=O)CSc3nc4nccnc4c(=O)n3CCc3ccccc3)n2)c1	SPHK1	enzyme activity, inhibitor	–	10 µM	9
O=C(c1ccc(F)cc1)N(Cc1ccccc1)C1CCCCC1	OPRK1	ligand displacement	–	10 µM	33
COc1ccc(-c2nc3cc(CCCN4CCCCC4)ccc3o2)cc1OC	ADORA2A	ligand displacement, radioligand	–	10 µM, cell membranes	10
O=C1C=C2CC3(O)COc4c(ccc(O)c4O)C3=C2C=C1O (stereo not drawn)	EHMT1	cell-free assay	–	10 µM	11
N=C(N)N1CCC[C@H]1c1nc(-c2ccc(CCC3CCCCC3)c(C(F)(F)F)c2)no1	SPHK1	enzyme activity, inhibitor, radiometric	–	1 µM	15
COc1cc(NC(C)CCCN)c2ncccc2c1 (stereo not drawn)	EHMT1	cell-free assay	–	10 µM	7
COc1ccc([C@@H]2c3[nH]c4ccccc4c3C[C@H]3C(=O)N(C(C)(C)C)C(=O)N23)cc1OC	PDE5A	enzyme activity, inhibitor, FP	–	50 µM	79
CN(C)C1CCN(CC#Cc2nn(C3CCCC3)c3nc(NCc4ccccc4)ncc23)C1 (stereo not drawn)	Serine/threonine-protein kinase TBK1 (TBK1, Homo sapiens, UniProt Q9UHD2)	enzyme activity, inhibitor, FRET	–	1 µM	3
COCCOc1ccc(N2CCN(CCc3ccc4oc(-c5ccco5)nc4c3)CC2)cc1	ADORA2A	ligand displacement, radioligand	–	10 µM, cell membranes	10
[H]/N=C(\N)N1CCC[C@H]1c1nc(-c2ccc(OCC=Cc3cccc(Br)c3)c(C(F)(F)F)c2)no1	SPHK1	enzyme activity, inhibitor, radiometric	–	1 µM	12
CC(C)(C)N1C(=O)[C@@H]2Cc3c([nH]c4ccccc34)[C@@H](c3cccnc3)N2C1=O	PDE5A	enzyme activity, inhibitor, FP	–	50 µM	90
Ic1cccc2cnccc12	PARP1	enzyme activity, inhibitor	–	10 µM	19.5
O=c1c(O)cccc2c([C@H]3Oc4cc(O)cc(O)c4C[C@H]3O)cc(O)c(O)c12	EHMT1	cell-free assay	–	10 µM	5
O=C1CCCc2ccc(F)cc2N1	PARP1	enzyme activity, inhibitor	–	10 µM	0
[H]/N=C(/N)N1CCC[C@H]1c1nc(-c2ccc(OCCC=CCCC)c(C(F)(F)F)c2)no1	SPHK1	enzyme activity, inhibitor, radiometric	–	1 µM	11
CCN(CC)c1ccc(C2Nc3ccc(C(=O)c4ccccc4)cc3NC3=C2C(=O)CC(C)(C)C3)cc1 (stereo not drawn)	Histamine H4 receptor (HRH4, Homo sapiens, UniProt Q9H3N8)	ligand displacement, radioligand	–	10 µM	12
O=C(O[C@@H]1Cc2c(O)cc(O)cc2O[C@@H]1c1cc(O)c(O)c(O)c1-c1c([C@H]2Oc3cc(O)cc(O)c3C[C@H]2O)cc(O)c(O)c1O)c1cc(O)c(O)c(O)c1	EHMT1	cell-free assay	–	10 µM	-3
CCCNc1nc2ccccc2n1Cc1ccc(Cl)cc1	OPRK1	ligand displacement	–	10 µM	11.1
COC(=O)[C@@H]1Cc2c([nH]c3ccccc23)[C@H](c2cccnc2)N1	PDE5A	enzyme activity, inhibitor, FP	–	50 µM	72
O=C(c1ccc(Cl)cc1)N(Cc1ccccc1)C1CCCCC1	EDNRA	cell-free assay	–	10 µM	1.4
CCN1C(=O)[C@@H]2Cc3c([nH]c4ccccc34)[C@@H](c3ccc(OC)c(OC)c3)N2C1=O	PDE5A	enzyme activity, inhibitor, FP	–	50 µM	75
[H]/N=C(\N)N1CCC[C@H]1c1nc(-c2ccc(OCCC=Cc3ccc(C(F)(F)F)cc3)c(C(F)(F)F)c2)no1	SPHK1	enzyme activity, inhibitor, radiometric	–	1 µM	5
CCN(Cc1ccccc1C(F)(F)F)C(=O)C1CCN(S(=O)(=O)c2ccc3[nH]ncc3c2)CC1	EDNRA	ligand displacement, radioligand	–	10 µM	1
